From ChEMBL document CHEMBL1221207, “Expanding the promiscuity of a natural-product glycosyltransferase by directed evolution” (Nat Chem Biol, 2007) come the findings set out here.

The test system of experiment [1] is T1, Oleandomycin glycosyltransferase (Streptomyces antibioticus), Q53685 [P67T,S132F,A242V].
T1 sequence (whole entry): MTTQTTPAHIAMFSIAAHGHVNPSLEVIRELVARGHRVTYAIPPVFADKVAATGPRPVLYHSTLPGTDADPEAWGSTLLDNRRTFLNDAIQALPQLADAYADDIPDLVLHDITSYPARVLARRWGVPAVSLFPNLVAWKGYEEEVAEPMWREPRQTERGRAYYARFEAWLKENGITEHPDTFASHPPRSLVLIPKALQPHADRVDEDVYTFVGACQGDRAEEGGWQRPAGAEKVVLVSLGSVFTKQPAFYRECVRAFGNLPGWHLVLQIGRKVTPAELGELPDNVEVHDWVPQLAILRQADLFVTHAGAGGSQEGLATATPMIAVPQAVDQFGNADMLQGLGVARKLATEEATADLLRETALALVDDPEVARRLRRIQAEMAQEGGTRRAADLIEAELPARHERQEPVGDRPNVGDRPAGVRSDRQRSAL
Briefly: Activity of Streptomyces antibioticus OleD P67T/S132F/A242V mutant assessed as conversion rate of compound to produce glucoside 3 using NDP sugar donor UDP-6-thio-glucose after 3 hrs by HPLC. The method, boiled down: (§1)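 End-point donor-specificity assay with purified OleD enzyme. Percentage conversion was read after 3 h. Quenched reactions were run by reverse-phase C18 HPLC with a 10–90% CH3CN gradient in 0.1% formic acid/H2O over 20 min at 1 ml min–1, with detection at 254 nm. Products were identified by LC-MS, by comparison to standards where available, and by fluorescence.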

In experiment [2] the target is T2, Oleandomycin glycosyltransferase (Streptomyces antibioticus) (UniProt Q53685).
T2 sequence (whole entry): T1 sequence (whole entry) with T67P, F132S, V242A
Put plainly: Activity of Streptomyces antibioticus OleD […] mutant assessed as as rate of glucoside formation measured as nanomoles of product formed per minute per mg of enzyme.

For experiment [3], the system named is T3, Oleandomycin glycosyltransferase (Streptomyces antibioticus), Q53685 [A242V].
T3 sequence (whole entry): T1 sequence (whole entry) with T67P, F132S
Briefly: Activity of Streptomyces antibioticus OleD A242V mutant assessed as as rate of glucoside formation measured as nanomoles of product formed per minute per mg of enzyme.

In experiment [4] the test system is T1, Oleandomycin glycosyltransferase (Streptomyces antibioticus), Q53685 [P67T,S132F,A242V]. Briefly: Activity of Streptomyces antibioticus OleD P67T/S132F/A242V mutant assessed as conversion rate of compound to produce glucoside 3 using NDP sugar donor UDP-4-amino-glucose after 3 hrs by HPLC. The method, boiled down: as §1
For experiment [5], the system named is T3, Oleandomycin glycosyltransferase (Streptomyces antibioticus), Q53685 [A242V]. Put plainly: Activity of Streptomyces antibioticus OleD A242V mutant assessed as conversion rate of compound to produce glucoside 3 using NDP sugar donor UDP-glucose after 3 hrs by HPLC. The method, boiled down: as §1
For experiment [6], the system named is T4, Oleandomycin glycosyltransferase (Streptomyces antibioticus), Q53685 [P67T].
T4 sequence (whole entry): T1 sequence (whole entry) with F132S, V242A
Briefly: Activity of Streptomyces antibioticus OleD P67T mutant assessed as as rate of glucoside formation measured as nanomoles of product formed per minute per mg of enzyme.

Experiment [7] relates to T1, Oleandomycin glycosyltransferase (Streptomyces antibioticus), Q53685 [P67T,S132F,A242V]. Put plainly: Activity of Streptomyces antibioticus OleD P67T/S132F/A242V mutant assessed as conversion rate of compound to produce glucoside 3 using NDP sugar donor-UDP-3-deoxy-glucose after 3 hrs by HPLC. The method, boiled down:
as §1

Changes are numbered by the printed parent chain.

As to `Cc1cc(=O)oc2cc(O)ccc12`, the Activity in experiment [1] came to 47%; in experiment [2] it was 6.3 nmol/min; in experiment [3], 5.4 nmol/min; in experiment [4], 13%; in experiment [5], 38%; in experiment [6], 15.7 nmol/min. In addition, the Activity in experiment [7] was 8%.
